Results on eight molecules are retold here after ChEMBL document CHEMBL3232757, “Structure-activity relationships for withanolides as inducers of the cellular heat-shock response” (J Med Chem, 2014).

In general, inhibition refers to how much of the control response was suppressed. The term IC50 denotes the concentration that gives 50% inhibition.

The nature of assay [1]: Cytotoxicity against human CHP100 cells assessed as inhibition of cell survival at 4 uM after 24 hrs by MTT assay relative to control. The class given is functional. The note with it: CHP100, 24 h.
A short description of assay [2]: Cytotoxicity against human CHP100 cells assessed as inhibition of cell survival after 24 hrs by MTT assay. The class given is functional, cell-based. The note with it: CHP100, 24 h. On the technique in general: Tetrazolium assays rely on reduction of a dye to a coloured formazan, in cell work by metabolically active cells.
Assay [3] concerns the target Heat shock 70 kDa protein 6 (Homo sapiens) (UniProt P17066). Nature of the assay: Induction of […] (unknown origin)-mediated heat shock response expressed in human 293T cells coexpressing GFP assessed as heat shock index after overnight incubation by luciferase reporter gene assay relative to control. In kind it is cell-based. The method in brief: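 293T cells transduced with a lentiviral EGFP–firefly luciferase fusion under HSP70B′ promoter elements, enriched by heat shock (42 °C, 1 h) plus FACS, then reverse-sorted to remove constitutive expressers. Cells in DMEM/10% FBS were seeded at 20 000/well and given serial dilutions next day, quadruplicate wells, overnight. Read by Steady-Glo luminescence. Index = [Log2(treated/control)]/concentration (μM) at maximal response.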

A short description of assay [4]: Cytotoxicity against human NCI-H929 cells after 3 days by Alamar blue assay. The following applies: NCI-H929, 72 h. The class given is functional, cell-based.
Assay [5] is filed under the species Mus musculus. Nature of the assay: Induction of heat shock protein-mediated heat shock response in mouse 3T3-Y9-B12 cells assessed as heat shock index after 24 hrs by fluorescence assay relative to control. In kind it is cell-based. The method in brief:
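Mouse 3T3-Y9-B12 heat-shock reporter cells seeded 20 000/well, left to adhere overnight, then exposed 24 h to compound at 1, 2, or 4 μM. After PBS wash, fluorescence read at excitation 485 nm and emission 530 nm. Heat-shock index calculated as [Log2(treated/control)]/concentration (μM).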

Assay [6] deals with Mus musculus. Nature of the assay: Induction of heat shock activity in mouse assessed as upregulation of HSP72 protein level in spleen at 25 mg/kg, sc after 18 hrs by immunoblotting analysis. More on the design: dose 25 mg/kg. In kind it is functional, organism-based. Put shortly:
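Mice were randomly assigned. Dosing was by subcutaneous injection, 25 mg/kg, in hydroxypropyl β-cyclodextrin 30% w/v with DMSO 10% v/v; vehicle controls got an equal volume; five mice per group. Spleens were taken about 18 h later, snap-frozen, pulverized and lysed in nonionic detergent buffer. 15 μg protein/lane went to SDS-PAGE and immunoblotting for HSP72. Band intensity was normalized to β-actin. Variance versus vehicle was compared by F test.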

Assay [7] has as its system Mus musculus. Nature of the assay: Induction of heat shock activity in mouse assessed as upregulation of HSP72 protein level in spleen at 40 mg/kg, sc after 18 hrs by immunoblotting analysis relative to control. In kind it is functional, organism-based. The arrangement: dose 40 mg/kg. The method in brief:
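Mice given a single subcutaneous dose in cyclodextrin vehicle (hydroxypropyl β-cyclodextrin 30% w/v, DMSO 10% v/v). Controls received an equal volume of vehicle alone. Three mice per group at 40 mg/kg. Spleens harvested about 18 h after dosing, snap-frozen and lysed in nonionic detergent buffer. 15 μg protein/lane run on SDS-PAGE and immunoblotted for HSP72 and β-actin. HSP72 band intensity normalized to actin; Student's t test versus vehicle.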
A general note: Immunoblotting shows a protein as a band on a membrane.

Active and inactive are the calls of the source. The calls are words filed in the database; no cut-off is given here.

Heat shock 70 kDa protein 6 (Homo sapiens), sequence (P17066 whole entry, the tested form may be a part): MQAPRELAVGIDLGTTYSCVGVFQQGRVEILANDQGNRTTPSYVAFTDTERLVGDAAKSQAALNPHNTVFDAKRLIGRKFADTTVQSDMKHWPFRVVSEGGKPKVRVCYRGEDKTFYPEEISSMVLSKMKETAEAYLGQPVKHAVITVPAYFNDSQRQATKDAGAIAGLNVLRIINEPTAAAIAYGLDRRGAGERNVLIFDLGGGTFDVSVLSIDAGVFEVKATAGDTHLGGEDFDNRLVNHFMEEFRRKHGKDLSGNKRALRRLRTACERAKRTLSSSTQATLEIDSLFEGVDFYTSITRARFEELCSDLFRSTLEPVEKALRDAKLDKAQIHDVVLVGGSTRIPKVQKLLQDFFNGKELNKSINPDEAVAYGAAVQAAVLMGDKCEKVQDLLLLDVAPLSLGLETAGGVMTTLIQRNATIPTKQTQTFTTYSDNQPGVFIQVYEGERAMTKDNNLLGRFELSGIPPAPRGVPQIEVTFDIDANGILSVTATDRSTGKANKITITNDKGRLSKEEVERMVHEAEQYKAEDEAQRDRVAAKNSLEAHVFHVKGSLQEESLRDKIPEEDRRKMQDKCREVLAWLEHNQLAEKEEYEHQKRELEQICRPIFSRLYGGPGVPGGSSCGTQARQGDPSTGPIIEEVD

As for `CC(=O)OCC1=C(C)C[C@H]([C@@H](C)[C@H]2CC[C@H]3[C@@H]4C[C@H]5O[C@]56[C@H](O)C=CC(=O)[C@]6(C)[C@H]4CC[C@]23C)OC1=O`, the inhibition at 4 µM in assay [1] is more than 80%. Also, the IC50 in assay [2] was 0.22 µM; in assay [4], 0.05 µM. The Activity result in assay [3] is “Dose-dependent effect”. The fold change (FC) is 3.69 in assay [3] and 4.7 in the assay filed under Mus musculus [5].

Regarding `CC(=O)OCC1=C(C)C[C@H]([C@@H](C)[C@H]2CC[C@H]3[C@@H]4C[C@H]5O[C@]56[C@H](OC(C)=O)C=CC(=O)[C@]6(C)[C@H]4CC[C@]23C)OC1=O`, the result with Mus musculus [6] and in the assay on Mus musculus [7] was Active.

For the molecule `CC1=C(CO)C(=O)O[C@@H]([C@@H](C)[C@H]2CC[C@H]3[C@@H]4C[C@H]5O[C@]56[C@@H](O)C=CC(=O)[C@]6(C)[C@H]4CC[C@]23C)C1` [WITHAFERIN A], the inhibition at 4 µM in assay [1] is more than 80%. Further, the IC50 was determined as 0.97 µM in assay [2] and 0.25 µM in assay [4]. Besides, the Activity result in assay [3] was “Dose-dependent effect”. The fold change (FC) in assay [3] came to 1.35; in the assay filed under Mus musculus [5], 2.1. Besides, in the assay on Mus musculus [6], the result was inactive.

In the case of `CC(=O)O[C@@H]1C=CC(=O)[C@]2(C)[C@H]3CC[C@]4(C)[C@@H]([C@H](C)[C@H]5CC(C)=C(CO)C(=O)O5)CC[C@H]4[C@@H]3C[C@H]3O[C@]132`, the inhibition at 4 µM in assay [1] was more than 80%. The results for the IC50 in assay [2] and in assay [4] were 0.83 µM and 0.25 µM, respectively. In addition, the fold change (FC) in assay [3] turned out to be 1.64.

For the molecule `CC(=O)OCC1=C(C)C[C@H]([C@@H](C)[C@H]2CC[C@H]3[C@@H]4C[C@H]5O[C@]56C(=O)C=CC(=O)[C@]6(C)[C@H]4CC[C@]23C)OC1=O`, in assay [1], the inhibition at 4 µM was more than 80%. The IC50 in assay [2] is 0.39 µM; in assay [4], 0.46 µM. In addition, the fold change (FC) in assay [3] was 0.92.

Take `CC(=O)OCC1=C(C)C[C@H]([C@@H](C)[C@H]2C[C@@H](OC(C)=O)[C@H]3[C@@H]4C[C@H]5O[C@]56[C@@H](OC(C)=O)C=CC(=O)[C@]6(C)[C@H]4CC[C@@]32C)OC1=O`: the inhibition at 4 µM in assay [1] was more than 80%. For the same molecule, the IC50 in assay [2] worked out at 0.31 µM; in assay [4], 0.24 µM. For the same molecule, the fold change (FC) in assay [3] is 1.65.

On to `CC(=O)O[C@H]1C=CC(=O)[C@]2(C)[C@H]3CC[C@]4(C)[C@@H]([C@H](C)[C@H]5CC(C)=C(CO)C(=O)O5)CC[C@H]4[C@@H]3C[C@H]3O[C@]132`, for which the inhibition at 4 µM in assay [1] is more than 80%. Moreover, the IC50 amounted to 0.78 µM in assay [2] and 0.25 µM in assay [4]. Also, the fold change (FC) in assay [3] worked out at 1.73.

Consider `CC1=C(CO)C(=O)O[C@@H]([C@@H](C)[C@H]2CC[C@H]3[C@@H]4C[C@H]5O[C@]56[C@@H](O)[C@H](n5ccc(=O)[nH]c5=O)CC(=O)[C@]6(C)[C@H]4CC[C@]23C)C1`, for which the inhibition at 4 µM in assay [1] was more than 80%. Further, the IC50 stood at 0.96 µM in assay [2] and 0.54 µM in assay [4]. For the same molecule, in assay [3], the fold change (FC) was 0.59.
